# EP2 antag – inhibitors of human EP2 prostaglandin E2 receptor. inhibition, % at 25 µM. P43116. 260,000 tested, 0.52% active. C6 glioma cells expressing human EP2, cAMP TR-FRET; cells stimulated with saturating PGE2. AID 1422;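 active = percent inhibition above 40 after rounding to a whole number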;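 also: rat C6 glioma host cells with rolipram phosphodiesterase inhibitor present; the protocol text gives 20 µM as final concentration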
# Target sequence (P43116 whole entry, looked up): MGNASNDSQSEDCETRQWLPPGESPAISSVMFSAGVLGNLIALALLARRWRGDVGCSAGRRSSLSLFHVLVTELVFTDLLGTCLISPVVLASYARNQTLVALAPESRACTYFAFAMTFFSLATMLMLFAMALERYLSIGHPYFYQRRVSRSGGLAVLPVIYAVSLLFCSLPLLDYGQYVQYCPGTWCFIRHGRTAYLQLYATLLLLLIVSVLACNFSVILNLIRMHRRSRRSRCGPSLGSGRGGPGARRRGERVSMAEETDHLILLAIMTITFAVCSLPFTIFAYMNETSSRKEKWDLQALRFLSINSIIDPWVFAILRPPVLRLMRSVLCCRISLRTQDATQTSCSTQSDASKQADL
# EP2 mod – modulates human prostaglandin E2 receptor EP2 signaling; induction, % at 25 µM; P43116; EP2-expressing cells, cAMP HTRF FRET, PGE2 co-stimulation; 260,000 tested, 0.83% active; AID 940;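 active = compounds whose cAMP rise, as percent of the full-agonist control response, exceeds 60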;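 also: rat C6 glioma line stably carrying human EP2 under a CMV promoter; the protocol text gives 20 µM as final concentration; 100% = response of wells given 1 µM PGE2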
# Dynein cargo inh – blocks dynein driven cargo transport along microtubules; z-score, hits read low; 220,000 tested, 0.47% active; 3617.4 mouse cells, GR-EGFP nuclear translocation imaging; test concentration mostly 20 µM; stimulated with dexamethasone, 1 µM; hits give low values;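 active = plate z-score of nuclear minus cytoplasmic receptor signal below a set negative limit, without overly bright fluorescence or cell loss, cut at about -3.5 in these data, passing the limit was not always enough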;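 also: z-score of nuclear minus cytoplasmic ring GR-EGFP intensity difference per well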
#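 Also added – dexamethasone, 1.0 µM final · Buffer or medium – tet-free, stripped-serum medium · Schedule – induction 48 h, compound 1 h, agonist 30 min · Detection – formaldehyde fixation, Hoechst nuclear stain, 10x automated fluorescence imaging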
# Hsp70 activator – switches on Hsp70 transcription. HeLa Hsp70 promoter luciferase reporter, luminescence; scaled: vehicle 0, proteasome-inhibitor control 100%. activation, % at 10 µM. 200,000 tested, 0.04% active;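 active = activation above the mean across all tested compounds plus 3 SD, cutoff set per campaign, cut at about 5.5% in these data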;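 also: 100% = MG132 at 30 µM as the positive control and 0% = DMSO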
# Starred values were filed as active, the others as inactive; x = no result given; ! = a repeat was not active. Compounds with a hit are over-represented: about 1.7% of the library has one in this group of screens.
SMILES,EP2 antag,EP2 mod,Dynein cargo inh,Hsp70 activator
CCOC(=O)c1c(-c2ccccc2)csc1NC(=O)CCN1CCOCC1,6,42,-0.01,0
Cc1ccc2[nH]c3nc(SCC(=O)Nc4cccc(C)c4C)nnc3c2c1,11,-14,x,x
CCN1/C(=C\c2ccc3cc(C)ccc3[n+]2CC)Sc2cc(C)c(C)cc21,61*,-37,-1.2,0
Nc1c(S(=O)(=O)c2cccs2)c2nc3ccccc3nc2n1/N=C/c1cccc(O)c1,41*,-7,-0.54,0
CCOC(=O)C1CCCN(c2c(C(=O)c3ccccc3)cnc3ccccc23)C1 (configuration not stated),3,56,-0.099,0
Cc1cc(-c2ccccc2)n2ncc(-c3ccccc3)c2n1,18,62*,2.7,0
COc1ccc2cc(C)c3nn(CC(=O)NCC4CC4)c(=O)n3c2c1,x,20,x,x
ClC(=Nc1cccc2ccccc12)N(c1ccccc1)c1ccccc1,40*,38,x,x
Cc1cc(C)nc(NCCc2ccccc2)n1,10,-10,x,x
Cc1[nH]c(=O)[nH]c(=O)c1CSCC(=O)O,11,9,x,x
Fc1c(F)c(C(F)(F)F)c(F)c(F)c1N/N=C\c1cccs1,124*,-47,0.98,0
O=C(CSc1nnc(-c2cccnc2)n1-c1ccc(F)cc1)Nc1ccc2c(c1)OCCO2,13,-19,x,x
Cc1ccc(S(=O)(=O)NCc2c(Cl)cccc2Oc2ccccc2)cc1,10,69*,0.55,x
Nc1ncnc2c1nc(Br)n2C1OC2COP(=O)(O)O[C@@H]2C1O (some centres not stated),2,93*,x,x
Cc1nn(CC(=O)NC2CC2c2ccccc2)c(=O)c2cc3sccc3n12 (configuration not stated),x,-55,x,x
CCc1nc(N2CCCC(C)C2)c2oc3ccccc3c2n1 (configuration not stated),7,61*,-0.33,0
Cc1cc(C)c2cc(CN(Cc3nnnn3CCc3ccccc3)C3CCCC3)c(=O)[nH]c2c1,20,45,x,x
Cc1cc(C)c2cc(CN(Cc3ccco3)Cc3nnnn3C3CCCCC3)c(=O)[nH]c2c1,8,69*,x,x
CC1=CC(C)(C)N(C(=O)CSc2nnc(N)s2)c2cc(C)c(C)cc21,3,62*,0.59,0
C[C@H](NC(=O)c1nc[nH]c1C(=O)N[C@@H](Cc1ccccc1)C(=O)OC(C)(C)C)c1ccccc1,9,64*,-0.81,0
c1cncc(-c2noc(C34CC5CC(CC(C5)C3)C4)n2)c1,8,63*,0.11,0
Cc1cccc(C)c1NC(=O)Cn1cc(C(=O)C(C)C)c2ccccc21,1,-37,x,x
Brc1ccccc1C1CC(c2ccccc2)=Nc2ccccc2N1 (configuration not stated),6,48,-0.31,0
COc1ccc2c(c1)C=C(CN1CCC(O)(c3ccccc3F)CC1)CO2,4,-110,x,x
O=C(Nc1ccc(OCC(F)(F)C(F)F)c(C(F)(F)F)c1)c1ccccc1,45*,x,-0.52,0
SMILES,EP2 antag,EP2 mod,Dynein cargo inh,Hsp70 activator
Cc1cc(C)c2cc(C#N)c(N3CCCC3)nc2c1,4,54,-0.85,0
N#Cc1ccc(NC(=O)c2ccco2)cc1,8,-8,x,x
CC(C)(C)OC(=O)[C@H]([C@@H]1N[C@@H](C(=O)O)C(C)(C)S1)N1C(=O)c2ccccc2C1=O,42*,16,x,x
Cc1ccc(NC(=O)c2cc(N3C(=O)CCC3=O)ccc2N2CCOCC2)cc1,8,-20,1.6,0
CCCCC(C)(O)C/C=C/[C@H]1[C@H](O)CC(=O)[C@@H]1CCCCCCC(=O)OC (some centres not stated),10,97*,-2.9,0
CC(=O)Nc1ccc(N2CCCCC2)c(C(=O)Nc2cccc(C)c2)c1,13,62*,-0.7,0
O=C(NC1CCCCC1)C1C2C=CC3(O2)C1C(=O)N(C1CC1)C3C(=O)NC1CCCCC1 (configuration not stated),10,12,x,x
Cc1ccc(C(=O)N2C(=O)C(c3ccccc3)Oc3ccccc32)cc1 (configuration not stated),10,87*,0.074,x
CNC(=O)C(=O)Nc1c(C)cc(C)cc1C,1,4,-0.58,0
O=C(NCCN1CCNCC1)c1c(O)c2ccccc2[nH]c1=O,6,-2,x,x
CCCCCCCOC(=O)C1=C(C)Nc2ncnn2C1c1cccs1 (configuration not stated),4,4,-0.032,0
COc1cc(NS(=O)(=O)c2ccc(Nc3nc(-c4cccc([N+](=O)[O-])c4)cs3)cc2)nc(OC)n1,45*,-67,-0.55,0
O=c1cc(N2CCCCC2)c(-c2ccccc2)nn1Cc1ccc(Cl)cc1Cl,8,60,0.82,0
O=C(Cc1ccccc1)Nc1ccccc1Sc1ccccc1,3,53,0.12,0
Cc1ccc2nc(N3C(=O)C(O)=C(C(=O)c4ccc(C)o4)C3c3ccc(O)cc3)sc2c1 (configuration not stated),49*,-8,x,x
CN(C)CCN(Cc1ccccc1)c1ccnc(N(C)C)c1C#N,x,21,0.17,0
CC(C)Sc1nc2c(c(=O)[nH]c(=O)n2C)n1CCCc1ccccc1,9,71*,x,x
CCC(c1nnnn1C1CCCC1)N(Cc1ccco1)Cc1cc2cc(C)ccc2[nH]c1=O (configuration not stated),8,69*,x,x
Cc1ccccc1CC(=O)NCCn1nc(-c2cccs2)oc1=O,6,8,x,x
NC(=O)C(F)(F)C12OC3C4C5CC(C6C5C3C61)C42 (configuration not stated),106*,3,-0.67,0
CCN(CC)C(=O)CSc1nnc(COc2ccc(C)cc2)n1N,8,10,x,x
Cc1cccc2cc(C#N)c(N3CCC(C)CC3)nc12,12,77*,x,x
Cc1noc(C)c1CSc1nc2sc(C)c(C)c2c(=O)n1-c1ccccc1,21,29,0.42,-1
CCCCCn1c(Sc2nc3ccccc3s2)nc2c1c(=O)[nH]c(=O)n2C,7,63*,-0.43,-1
O=c1ccc2[n+]([O-])c3ccc(O)cc3oc-2c1,83*,-253,-0.5,x
SMILES,EP2 antag,EP2 mod,Dynein cargo inh,Hsp70 activator
CC(C)CCC[C@@H](C)[C@@H]1CC[C@@H]2[C@H]3CC[C@H]4C[C@@H](N)CC[C@]4(C)[C@@H]3CC[C@]21C,41*,-17,x,x
COc1cc(C(=O)Nc2ccc(NC(=O)c3ccco3)c(C)c2)cc(OC)c1OC,9,-6,x,x
C=C[C@@H](C1=CC(=O)C(OC)=C(OC)C1=O)c1ccccc1,120*,-32,x,x
Cc1ccc(S(=O)(=O)/N=C2/C=C(Sc3ncn[nH]3)C(=O)c3ccccc32)c(C)c1,54*,-61,-3.6*,0
CCc1nn(CC(=O)N2CCC(C)CC2)c(=O)c2cc3ccsc3n12,x,-32,x,x
CCc1ccc2[nH]c(=O)c(CN(Cc3nnnn3CC3CCCO3)C3CCCCC3)cc2c1 (configuration not stated),11,21,x,x
COc1ccc(C)cc1NC(=O)CSc1nc2ccc(C)cc2cc1C#N,11,-15,x,x

# From PubChem BioAssay
